Assay results taken from ChEMBL document CHEMBL1240506, “Identification and development of novel inhibitors of Toxoplasma gondii enoyl reductase” (J Med Chem, 2010).
≈ marks a conversion by molar mass, not a printed value. Calls of active or inactive are those of the source. The rule behind the calls is not given here.

What was measured:
[1] = Metabolic stability in human liver microsome assessed as compound remaining after 60 mins; type: ADME; details: liver microsomes, read-out: INH
Method in brief: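 Compounds were incubated with pooled human liver microsomes for 60 minutes, and the percentage of parent compound remaining was measured.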

[2] = tested on: Toxoplasma gondii; test: Antiparasitic activity against Toxoplasma gondii infected in HFF after 24 hrs by [3H]uracil incorporation assay; type: functional
Method in brief: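 Human foreskin fibroblasts were infected with T. gondii tachyzoites and given 1 h to invade before inhibitors were added. Cultures ran 3 days, then 3H-uracil was added for a further day. Parasite growth was read as uracil incorporation by liquid scintillation counting. MIC50 and MIC90 are the concentrations giving 50% and 90% growth inhibition. There were 6 replicate samples per group.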

[3] = tested on: HFF; test: Toxicity to HFF; type: cell-based; details: human
Method in brief: (§1)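 Host-cell toxicity was tested on non-confluent fibroblast monolayers by 3H-thymidine incorporation, alongside visual inspection of monolayer integrity. Testing ran simultaneously with the parasite inhibition assay, and the highest concentration tested was scored.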

[4] = tested on: Toxoplasma gondii; test: Antiparasitic activity against Toxoplasma gondii RH infected in ip dosed CD1 mouse; type: functional, organism-based
Method in brief: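 CD1 mice were infected intraperitoneally with 2000 RH (Type 1) parasites, a lethal inoculum. Inhibitors were given intraperitoneally at 10mg/kg. Read-outs were peritoneal parasite burden by microscopy at day 5 and survival up to day 5 post-infection. There were 6 mice per group.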

[5] = molecular target: CYP2C9 (Homo sapiens, UniProt P11712); test: Inhibition of CYP2C9 at 10 uM; type: ADME
Method in brief: (§2)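 Inhibition was measured against recombinant CYP450 isozymes 2C9, 2D6 and 3A4, each with compound at 10μM, and reported as percent inhibition.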

[6] = molecular target: CYP2D6 (Homo sapiens, UniProt P10635); test: Inhibition of CYP2D6 at 10 uM; type: ADME; method in brief: as §2
[7] = molecular target: CYP3A4 (Homo sapiens, UniProt P08684); test: Inhibition of CYP3A4 at 10 uM; type: ADME; method in brief: as §2
[8] = tested on: HFF; test: Toxicity to HFF at highest concentration; type: cell-based; details: human; method in brief: as §1
[9] = molecular target: T1, Enoyl-acyl carrier reductase (Toxoplasma gondii, UniProt Q6UCJ9); test: Inhibition of Toxoplasma gondii enoyl reductase
T1 sequence (Q6UCJ9 whole entry): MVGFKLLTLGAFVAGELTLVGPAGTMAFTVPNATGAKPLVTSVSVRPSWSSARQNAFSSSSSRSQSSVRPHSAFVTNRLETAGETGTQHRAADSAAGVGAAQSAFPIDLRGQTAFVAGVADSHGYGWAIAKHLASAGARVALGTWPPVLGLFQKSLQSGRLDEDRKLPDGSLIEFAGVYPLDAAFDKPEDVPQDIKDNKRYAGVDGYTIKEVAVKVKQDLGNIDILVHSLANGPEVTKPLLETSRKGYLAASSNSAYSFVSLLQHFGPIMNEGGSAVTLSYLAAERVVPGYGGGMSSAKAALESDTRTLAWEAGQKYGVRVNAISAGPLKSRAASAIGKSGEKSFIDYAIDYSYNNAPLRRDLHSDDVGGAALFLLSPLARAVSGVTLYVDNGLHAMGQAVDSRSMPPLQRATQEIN
Method in brief: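 Recombinant TgENR (20 nM) was assayed in 100 mM Na/K phosphate pH 7.5, 150 mM NaCl and 100 μM NADH. Compounds were added in DMSO (2% final), and reactions were started at 25°C with 100 μM crotonyl-CoA. NADH consumption was followed at 340 nm.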

Sequence of CYP3A4 (P08684 whole entry): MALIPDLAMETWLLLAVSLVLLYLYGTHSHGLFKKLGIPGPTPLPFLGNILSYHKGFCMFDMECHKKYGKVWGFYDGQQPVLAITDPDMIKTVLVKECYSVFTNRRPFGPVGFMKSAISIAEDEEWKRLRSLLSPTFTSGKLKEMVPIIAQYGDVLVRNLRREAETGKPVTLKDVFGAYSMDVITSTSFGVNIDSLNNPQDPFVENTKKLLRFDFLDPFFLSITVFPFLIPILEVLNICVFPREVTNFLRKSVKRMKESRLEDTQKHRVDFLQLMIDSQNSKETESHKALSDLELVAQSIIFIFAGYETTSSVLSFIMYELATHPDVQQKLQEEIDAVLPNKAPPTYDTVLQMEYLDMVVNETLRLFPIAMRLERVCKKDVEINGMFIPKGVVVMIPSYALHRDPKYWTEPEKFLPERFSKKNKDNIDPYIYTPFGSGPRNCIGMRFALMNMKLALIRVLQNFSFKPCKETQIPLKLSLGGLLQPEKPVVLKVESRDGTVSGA
Sequence of CYP2D6 (P10635 whole entry): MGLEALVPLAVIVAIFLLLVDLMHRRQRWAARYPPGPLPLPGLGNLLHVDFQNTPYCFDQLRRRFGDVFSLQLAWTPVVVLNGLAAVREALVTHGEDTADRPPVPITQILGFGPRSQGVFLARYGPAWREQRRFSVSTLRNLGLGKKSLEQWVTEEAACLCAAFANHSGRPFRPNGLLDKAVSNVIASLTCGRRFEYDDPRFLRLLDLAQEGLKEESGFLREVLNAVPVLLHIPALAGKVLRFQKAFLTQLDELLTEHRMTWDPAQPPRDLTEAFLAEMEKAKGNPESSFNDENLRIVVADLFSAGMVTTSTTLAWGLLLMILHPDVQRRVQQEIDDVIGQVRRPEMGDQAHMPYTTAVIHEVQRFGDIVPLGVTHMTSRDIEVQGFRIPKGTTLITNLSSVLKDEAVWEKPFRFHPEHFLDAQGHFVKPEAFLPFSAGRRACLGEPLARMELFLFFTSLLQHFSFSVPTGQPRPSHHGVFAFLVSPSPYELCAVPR
Sequence of CYP2C9 (P11712 whole entry): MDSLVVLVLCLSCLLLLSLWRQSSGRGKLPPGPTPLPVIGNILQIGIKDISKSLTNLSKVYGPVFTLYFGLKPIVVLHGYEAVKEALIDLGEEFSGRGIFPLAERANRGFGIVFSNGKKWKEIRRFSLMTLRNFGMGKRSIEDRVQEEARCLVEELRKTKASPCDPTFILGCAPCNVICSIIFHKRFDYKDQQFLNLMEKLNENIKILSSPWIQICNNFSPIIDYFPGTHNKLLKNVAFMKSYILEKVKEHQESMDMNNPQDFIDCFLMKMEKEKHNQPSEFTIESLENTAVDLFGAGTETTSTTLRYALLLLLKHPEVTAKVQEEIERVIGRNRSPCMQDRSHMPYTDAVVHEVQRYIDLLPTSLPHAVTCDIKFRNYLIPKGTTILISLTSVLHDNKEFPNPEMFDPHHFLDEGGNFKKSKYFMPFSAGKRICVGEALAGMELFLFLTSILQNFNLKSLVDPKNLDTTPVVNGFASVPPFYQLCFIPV

In the case of `O=[N+]([O-])c1ccc(Oc2ccc(Cl)cc2O)c(Cl)c1`, the remaining at 1 h [1] is reported as 51.2%, the MIC50 [2] is reported as 4 µM (≈ 1.2 µg/mL) and the MIC90 [2] is reported as 6 µM (≈ 1.8 µg/mL). The Activity [3] was 4 µM, the Activity [4] was “Active” and the inhibition at 10 µM [5] was greater than 85%. The inhibition at 10 µM [6] was less than 22%, the inhibition at 10 µM [7] was less than 22% and the Activity [8] was “Non-toxic”.
Compound `Nc1ccccc1CNC(=O)COc1ccc([N+](=O)[O-])cc1` has an MIC50 [2] greater than 24 µM and an MIC90 [2] greater than 24 µM.
In the case of `O=c1[nH]c2ccccc2n1-c1ccc([N+](=O)[O-])c(Cl)c1`, the MIC50 [2] is reported as greater than 24 µM and the MIC90 [2] is reported as greater than 24 µM.
`COc1ccc(NC(=O)COc2ccc([N+](=O)[O-])cc2)cc1` gave an MIC50 [2] of 23 µM (≈ 6.95 µg/mL) and an MIC90 [2] greater than 24 µM.
Work on `O=[N+]([O-])c1ccccc1Oc1ccc(Cl)cc1O` yielded an IC50 [9] of 0.29 µM, an MIC50 [2] of 14 µM (≈ 3.72 µg/mL) and an MIC90 [2] of 23 µM (≈ 6.11 µg/mL). For the same compound, the Activity [8] was “Non-toxic”.
With `C/C=C/C=C/C(=O)Nc1ccc(Oc2ccc(Cl)cc2Cl)c(O)c1` the IC50 [9] was 2 µM, the MIC50 [2] was 14 µM (≈ 5.1 µg/mL) and the MIC90 [2] was 22 µM (≈ 8.01 µg/mL). The Activity [8] was “Non-toxic”.
`CCCc1ccc(Oc2ccc([N+](=O)[O-])cc2[N+](=O)[O-])c(O)c1` gave an IC50 [9] of less than 0.02 µM, an MIC50 [2] of 2 µM (≈ 0.637 µg/mL) and an MIC90 [2] of 6 µM (≈ 1.91 µg/mL). For the same compound, the Activity [3] was less than 1.5 µM and the Activity [8] was “Non-toxic”.
`CCCc1ccc(Oc2cccc([N+](=O)[O-])c2)c(O)c1` gave an MIC50 [2] greater than 6 µM, an MIC90 [2] greater than 6 µM and an Activity [3] of 6 µM. For the same compound, the Activity [8] was “Non-toxic”.
Compound `CCCc1ccc(Oc2ccc(N)cc2)c(O)c1` has an IC50 [9] of less than 0.02 µM, an MIC50 [2] of 6 µM (≈ 1.46 µg/mL) and an MIC90 [2] greater than 6 µM. The Activity [3] was 3 µM and the Activity [8] was “Non-toxic”.
For `CCCc1cc(O)c(Oc2ccc(C(=O)O)cc2Cl)c(O)c1`, the MIC50 [2] was greater than 24 µM, the MIC90 [2] was greater than 24 µM and the Activity [8] was “Non-toxic”.
`Oc1cc(Cl)ccc1Oc1cccnc1` gave an IC50 [9] of 2.8 µM, an MIC50 [2] greater than 6 µM and an MIC90 [2] greater than 6 µM. For the same compound, the Activity [3] was greater than 6 µM and the Activity [8] was “Non-toxic”.
`CCCc1ccc(Oc2cccc(CCO)c2)c(O)c1` showed an MIC50 [2] greater than 6 µM, an MIC90 [2] greater than 6 µM and an Activity [3] greater than 6 µM. For the same compound, the Activity [8] was “Non-toxic”.
For `CCOC(=O)C(C)OC(=O)c1cc(Oc2ccc(C(F)(F)F)cc2Cl)ccc1[N+](=O)[O-]` (stereo not given) [LACTOFEN], the MIC50 [2] was 16 µM (≈ 7.39 µg/mL), the MIC90 [2] was 23 µM (≈ 10.6 µg/mL) and the Activity [8] was “Non-toxic”.
With `CC(=O)Nc1ccccc1Oc1ccc(Cl)cc1O` the MIC50 [2] was greater than 24 µM and the MIC90 [2] was greater than 24 µM.
Work on `Oc1cc(Cl)ccc1Oc1ccccc1` yielded an MIC50 [2] of 5 µM (≈ 1.1 µg/mL), an MIC90 [2] greater than 6 µM and an Activity [3] greater than 6 µM. For the same compound, the Activity [8] was “Non-toxic”.
In the case of `Oc1cc(Cl)ccc1Oc1ccc(-c2ccccc2)cc1`, the MIC50 [2] is reported as 6 µM (≈ 1.78 µg/mL), the MIC90 [2] is reported as 20 µM (≈ 5.94 µg/mL) and the Activity [8] is reported as “Non-toxic”.
For `NC(=O)c1ccc(Cn2ccc(OCc3ccccc3)cc2=O)c(Cl)c1`, the MIC50 [2] was greater than 24 µM and the MIC90 [2] was greater than 24 µM.
With `COc1ccc(COc2ccn(Cc3ccccc3Cl)c(=O)c2)cc1` the IC50 [9] was greater than 20 µM, the MIC50 [2] was 17 µM (≈ 6.05 µg/mL) and the MIC90 [2] was 23 µM (≈ 8.18 µg/mL). For the same compound, the Activity [8] was “Non-toxic”.
Work on `Nc1ncccc1C(=O)Nc1cc(Cl)ccc1Oc1ccccc1` yielded an IC50 [9] greater than 20 µM, an MIC50 [2] of 17 µM (≈ 5.78 µg/mL) and an MIC90 [2] of 24 µM (≈ 8.15 µg/mL). The Activity [8] was “Non-toxic”.
For `O=c1cc(OCc2ccccc2)ccn1Cc1ccccc1Cl`, the IC50 [9] was greater than 20 µM, the MIC50 [2] was 7 µM (≈ 2.28 µg/mL) and the MIC90 [2] was 15 µM (≈ 4.89 µg/mL). The Activity [8] was “Non-toxic”.
`CCCc1cc(O)c(Oc2ccc(C#N)cc2Cl)c(OC)c1` gave an MIC50 [2] greater than 6 µM, an MIC90 [2] greater than 6 µM and an Activity [3] greater than 6 µM. For the same compound, the Activity [8] was “Non-toxic”.
`CC(C)(C)C(=O)Nc1cc(Cl)ccc1Oc1ccccc1` showed an MIC50 [2] greater than 6 µM, an MIC90 [2] greater than 6 µM and an Activity [3] greater than 6 µM. The Activity [8] was “Non-toxic”.
Compound `COc1ccc(NC(=O)/C=C/c2ccc(N)nc2)cc1` has an MIC50 [2] greater than 6 µM, an MIC90 [2] greater than 6 µM and an Activity [3] greater than 6 µM. For the same compound, the Activity [8] was “Non-toxic”.
With `CCCc1cc(O)c(Oc2ccc(C(N)=O)cc2)c(O)c1` the IC50 [9] was 0.28 µM, the MIC50 [2] was 20 µM (≈ 5.75 µg/mL) and the MIC90 [2] was greater than 24 µM. For the same compound, the Activity [8] was “Non-toxic”.
`CC(C)(C)C(=O)Oc1cc(Cl)ccc1Oc1ccc(Cl)cc1Cl` gave an IC50 [9] of 3 µM, an MIC50 [2] of 4 µM (≈ 1.49 µg/mL) and an MIC90 [2] of 6 µM (≈ 2.24 µg/mL). The Activity [3] was greater than 6 µM and the Activity [8] was “Non-toxic”.
`N#Cc1ccc(Cn2ccc(OCc3ccccc3)cc2=O)c(Cl)c1` showed an IC50 [9] greater than 20 µM, an MIC50 [2] of 18 µM (≈ 6.31 µg/mL) and an MIC90 [2] of 23 µM (≈ 8.07 µg/mL). The Activity [8] was “Non-toxic”.
For `CCCc1ccc(Oc2cccc(B(O)O)c2)c(O)c1`, the IC50 [9] was 0.174 µM, the MIC50 [2] was 5 µM (≈ 1.36 µg/mL) and the MIC90 [2] was 6 µM (≈ 1.63 µg/mL). For the same compound, the Activity [3] was greater than 6 µM and the Activity [8] was “Non-toxic”.
